Assay results reported in ChEMBL document CHEMBL1122701, “Antiestrogens. 2. Structure-activity studies in a series of 3-aroyl-2-arylbenzo[b]thiophene derivatives leading to [6-hydroxy-2-(4-hydroxyphenyl)benzo[b]thien-3-yl] [4-[2-(1-piperidinyl)ethoxy]-phenyl]methanone hydrochloride (LY156758), a remarkably effective estrogen antagonist with only minimal …” (1984).
“And” between values parts separate entries of the source, which are not always exact repeats. Equal entries are not always repeated.

How the values were obtained:
[1] = tested on: Rattus norvegicus; experiment: The compound was tested for serum prolactin level in rats at 1 mg/kg dose after peroral administration exp1; format: functional, organism-based; parameters: dose 1 mg/kg
[2] = tested on: Rattus norvegicus; experiment: The compound was tested for serum prolactin level in rats at 10 mg/kg dose after peroral administration; format: functional, organism-based; parameters: dose 10 mg/kg
[3] = tested on: Rattus norvegicus; experiment: The compound was tested for serum LH level in rats at 1 mg/kg dose after peroral administration; format: functional, organism-based; parameters: dose 1 mg/kg
[4] = tested on: Rattus norvegicus; experiment: The compound was tested for serum prolactin level in rats at 1 mg/kg dose after peroral administration; format: functional, organism-based; parameters: dose 1 mg/kg
[5] = species: Rattus norvegicus; experiment: The compound was tested for uterotropic activity in immature rats(Dosage 100 ug); format: functional
Outline: (§1)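 Holtzman rats, immature (19-20 days, 40-45 g), in groups of six. Compound given subcutaneously in corn oil as a daily per-rat dose for 3 days. Rats killed on day 4 and uterine wet weight recorded to the nearest 0.1 mg.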

[6] = species: Rattus norvegicus; experiment: The compound was tested for uterotropic activity in immature rats(Dosage 1 ug); format: functional; outline: as §1
[7] = species: Rattus norvegicus; experiment: The compound was tested for anti-uterotrophic activity in immature rats(Dosage 1000 ug); format: functional
Outline: (§2)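 Holtzman rats, immature (19-20 days, 40-45 g), in groups of six. Each rat received estradiol 1 µg/day sc in corn oil plus compound sc in corn oil as a daily per-rat dose, for 3 days. Rats killed on day 4. Inhibition of estradiol-driven uterine wet weight (weighed to 0.1 mg).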

[8] = species: Rattus norvegicus; experiment: The compound was tested for anti-uterotrophic activity in immature rats(Dosage 100 ug); format: functional; outline: as §2
[9] = species: Rattus norvegicus; experiment: The compound was tested for anti-uterotrophic activity in immature rats(Dosage 10 microg); format: functional; outline: as §2
[10] = species: Rattus norvegicus; experiment: The compound was tested for uterotropic activity in immature rats(Dosage 10 ug); format: functional; outline: as §1
[11] = species: Rattus norvegicus; experiment: The compound was tested for uterotropic activity in immature rats(Dosage 1000 ug); format: functional; outline: as §1
[12] = species: Rattus norvegicus; experiment: The compound was tested for anti-uterotrophic activity in immature rats(Dosage 1 ug); format: functional; outline: as §2
[13] = tested on: Rattus norvegicus; experiment: The compound was tested for no of tumors without change at 10 mg/kg dose after peroral administration (experiment-2); format: functional; details: route oral
Outline: (§3)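 DMBA-induced mammary tumors in female Sprague-Dawley rats. Compound given orally twice daily in PEG-400:water (1:1) for 21 days; controls received vehicle alone. Tumors measured by caliper at start and weekly; area is largest × smallest diameter. Tumors scored as complete or partial remission, no change or progression. Mean ± SE.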

[14] = tested on: Rattus norvegicus; experiment: The compound was tested for no of tumors with complete remission at 1 mg/kg dose after peroral administration (experiment-I); format: functional; details: route oral; outline: as §3
[15] = tested on: Rattus norvegicus; experiment: The compound was tested for the progression of no of tumors at 1 mg/kg dose after peroral administration (experiment-I); format: functional; details: route oral; outline: as §3
[16] = tested on: Rattus norvegicus; experiment: The compound was tested for the no of tumors at 10 mg/kg dose finish of the experiment after peroral administration (experiment-I); format: functional; details: route oral; outline: as §3
[17] = tested on: Rattus norvegicus; experiment: The compound was tested for no of tumors with complete remission at 10 mg/kg dose after peroral administration (experiment-2); format: functional; details: route oral; outline: as §3
[18] = tested on: Rattus norvegicus; experiment: The compound was tested for the % change of tumor area at 1 mg/kg dose after peroral administration (experiment-I); format: functional; details: route oral; outline: as §3
[19] = tested on: Rattus norvegicus; experiment: The compound was tested for the growth of mammary tumors in rats at 1 mg/kg dose after peroral administration at the end of the exp-1; format: functional; details: route oral; outline: as §3
[20] = tested on: Rattus norvegicus; experiment: The compound was tested for no of tumors with partial remission at 10 mg/kg dose after peroral administration (experiment-I); format: functional; details: route oral; outline: as §3
[21] = tested on: Rattus norvegicus; experiment: The compound was tested for the no of tumors at 10 mg/kg dose finish of the experiment after peroral administration (experiment-2); format: functional; details: route oral; outline: as §3
[22] = tested on: Rattus norvegicus; experiment: The compound was tested for no of tumors with partial remission at 10 mg/kg dose after peroral administration (experiment-2); format: functional; details: route oral; outline: as §3
[23] = tested on: Rattus norvegicus; experiment: The compound was tested for the no of tumors at 1 mg/kg dose finish of the experiment after peroral administration (experiment-I); format: functional; details: route oral; outline: as §3
[24] = tested on: Rattus norvegicus; experiment: The compound was tested for no of tumors without change at 1 mg/kg dose after peroral administration (experiment-I); format: functional; details: route oral; outline: as §3
[25] = tested on: Rattus norvegicus; experiment: The compound was tested for the progression of no of tumors at 10 mg/kg dose after peroral administration (experiment-I); format: functional; details: route oral; outline: as §3
[26] = tested on: Rattus norvegicus; experiment: The compound was tested for the no of tumors at 1 mg/kg dose start of the experiment after peroral administration (experiment-I); format: functional; details: route oral; outline: as §3
[27] = tested on: Rattus norvegicus; experiment: The compound was tested for no of tumors with complete remission at 10 mg/kg dose after peroral administration (experiment-I); format: functional; details: route oral; outline: as §3
[28] = tested on: Rattus norvegicus; experiment: The compound was tested for the no of tumors at 10 mg/kg dose start of the experiment after peroral administration (experiment-I); format: functional; details: route oral; outline: as §3
[29] = tested on: Rattus norvegicus; experiment: The compound was tested for the progression of no of tumors at 10 mg/kg dose after peroral administration (experiment-2); format: functional; details: route oral; outline: as §3
[30] = tested on: Rattus norvegicus; experiment: The compound was tested for no of tumors with partial remission at 1 mg/kg dose after peroral administration (experiment-I); format: functional; details: route oral; outline: as §3
[31] = tested on: Rattus norvegicus; experiment: The compound was tested for the no of tumors at 10 mg/kg dose start of the experiment after peroral administration (experiment-2); format: functional; details: route oral; outline: as §3
[32] = tested on: Rattus norvegicus; experiment: The compound was tested for no of tumors without change at 10 mg/kg dose after peroral administration (experiment-I); format: functional; details: route oral; outline: as §3
[33] = tested on: Rattus norvegicus; experiment: The compound was tested for the % change of tumor area at 10 mg/kg dose after peroral administration (experiment-2); details: route oral
[34] = species: Rattus norvegicus; experiment: The compound was tested for uterotropic activity in immature rats(Dosage 0.1 ug); format: functional; outline: as §1
[35] = tested on: Rattus norvegicus; experiment: The compound was tested for the growth of tumors at 10 mg/kg dose finish of the experiment after peroral administration (experiment-2); format: functional; details: route oral; outline: as §3
[36] = tested on: Rattus norvegicus; experiment: The compound was tested for the growth of tumors at 10 mg/kg dose start of the experiment after peroral administration (experiment-2); format: functional; details: route oral; outline: as §3
[37] = tested on: Rattus norvegicus; experiment: The compound was tested for the growth of mammary tumors in rats at 10 mg/kg dose after peroral administration at the end of the exp-2; format: functional; details: route oral; outline: as §3

## O=C(c1ccc(OCCN2CCCCC2)cc1)c1c(-c2ccc(O)cc2)sc2cc(O)ccc12
[1]
  Serum prolactin level: 0.000204 mg/mL
[2]
  Serum prolactin level: 0.000711 mg/mL
[3]
  Serum LH level: 3.08e-05 mg/mL and 2.77e-05 mg/mL
[4]
  Serum prolactin level: 7.24e-05 mg/mL

## O=C(c1ccc(OCCN2CCCCC2)cc1)c1c(-c2ccc(O)cc2)sc2cc(O)ccc12 [RALOXIFENE]
[5]
  Mean uterine weight: 42.7 mg
[6]
  Mean uterine weight: 48.6 mg
[7]
  Mean uterine weight: 28.9 mg
[8]
  Mean uterine weight: 32.5 mg
[9]
  Mean uterine weight: 36.7 mg
[10]
  Mean uterine weight: 42.2 mg
[11]
  Mean uterine weight: 35.4 mg
[12]
  Mean uterine weight: 48.7 mg

## CN(C)CCOc1ccc(C(=O)c2c(-c3ccc(O)cc3)sc3cc(O)ccc23)cc1
[5]
  Mean uterine weight: 66 mg
[6]
  Mean uterine weight: 44.6 mg
[7]
  Mean uterine weight: 70.8 mg
[8]
  Mean uterine weight: 64.7 mg
[9]
  Mean uterine weight: 54.3 mg
[10]
  Mean uterine weight: 55 mg
[11]
  Mean uterine weight: 71.5 mg
[12]
  Mean uterine weight: 54.7 mg

## CC(C)N(CCOc1ccc(C(=O)c2c(-c3ccc(O)cc3)sc3cc(O)ccc23)cc1)C(C)C
[5]
  Mean uterine weight: 62.1 mg
[6]
  Mean uterine weight: 37.3 mg
[7]
  Mean uterine weight: 70.2 mg
[8]
  Mean uterine weight: 69.5 mg
[9]
  Mean uterine weight: 58.7 mg
[10]
  Mean uterine weight: 50 mg
[11]
  Mean uterine weight: 60.4 mg
[12]
  Mean uterine weight: 60.1 mg

## Cl.O=C(c1ccc(OCCN2CCCCC2)cc1)c1c(-c2ccc(O)cc2)sc2cc(O)ccc12 [RALOXIFENE HYDROCHLORIDE]
[13]
  No. of tumours: 1
[14]
  No. of tumours: 1
[15]
  No. of tumours: 2
[16]
  No. of tumours: 13
[17]
  No. of tumours: 4
[18]
  % change tumor area: 132% and 378%
[19]
  Tumor area: 33.3 mm**2 and <77.3 mm**2
[20]
  No. of tumours: 2
[21]
  No. of tumours: 5
[22]
  No. of tumours: 2
[23]
  No. of tumours: 9
[24]
  No. of tumours: 4
[25]
  No. of tumours: 4
[26]
  No. of tumours: 9
[27]
  No. of tumours: 1
[28]
  No. of tumours: 9
[29]
  No. of tumours: 2
[30]
  No. of tumours: 2
[31]
  No. of tumours: 9
[32]
  No. of tumours: 2
[33]
  % change tumor area: 417%

## O=C(c1ccc(OCCN2CCCCCC2)cc1)c1c(-c2ccc(O)cc2)sc2cc(O)ccc12
[5]
  Mean uterine weight: 43.9 mg
[6]
  Mean uterine weight: 52.7 mg
[7]
  Mean uterine weight: 36.7 mg
[8]
  Mean uterine weight: 39.7 mg
[9]
  Mean uterine weight: 52.7 mg
[10]
  Mean uterine weight: 46.6 mg
[11]
  Mean uterine weight: 40.1 mg
[12]
  Mean uterine weight: 56.3 mg

## C[C@]12CC[C@@H]3c4ccc(O)cc4CC[C@H]3[C@@H]1CC[C@@H]2O [ESTRADIOL]
[34]
  Mean uterine weight: 82.3 mg

## CCN(CC)CCOc1ccc(C(=O)c2c(-c3ccc(O)cc3)sc3cc(O)ccc23)cc1
[5]
  Mean uterine weight: 67.6 mg
[6]
  Mean uterine weight: 45.4 mg
[7]
  Mean uterine weight: 66 mg
[8]
  Mean uterine weight: 66.4 mg
[9]
  Mean uterine weight: 61.3 mg
[10]
  Mean uterine weight: 53.6 mg
[11]
  Mean uterine weight: 66.5 mg
[12]
  Mean uterine weight: 56.2 mg

## CC/C(=C(\c1ccccc1)c1ccc(OCCN(C)C)cc1)c1ccccc1 [TAMOXIFEN]
[13]
  No. of tumours: 2
[5]
  Mean uterine weight: 65.6 mg
[6]
  Mean uterine weight: 38.9 mg
[17]
  No. of tumours: 3
[2]
  Serum prolactin level: 0.000126 mg/mL
[7]
  Mean uterine weight: 74.1 mg
[35]
  No. of tumours: 7
[22]
  No. of tumours: 3
[8]
  Mean uterine weight: 72.1 mg
[9]
  Mean uterine weight: 62.1 mg
[36]
  No. of tumours: 11
[10]
  Mean uterine weight: 64.8 mg
[11]
  Mean uterine weight: 70.1 mg
[37]
  Tumor area: 43.4 mm**2 and <46.4 mm**2
[29]
  No. of tumours: 3
[12]
  Mean uterine weight: 64.1 mg
[33]
  % change tumor area: 7

## O=C(c1ccc(OCCN2CCCC2)cc1)c1c(-c2ccc(O)cc2)sc2cc(O)ccc12 [LY-117018]
[5]
  Mean uterine weight: 43.9 mg
[6]
  Mean uterine weight: 55.1 mg
[7]
  Mean uterine weight: 36.1 mg
[8]
  Mean uterine weight: 42.7 mg
[9]
  Mean uterine weight: 44.5 mg
[10]
  Mean uterine weight: 46.6 mg
[11]
  Mean uterine weight: 40.7 mg
[12]
  Mean uterine weight: 61.7 mg
